ABCG2 block: inhibitors of human ABCG2 transporter, ABCB1 counter-screen; Q9UNQ0; IgMXP3 cells, JC-1 efflux, flow cytometry; inhibition, % at 6.6 µM; actives 0.1% (n = 190,000); AID 1325;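 active means inhibition above 80%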
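test system = two drug-resistant human cell lines, ABCG2 and ABCB1 | amount = 3 million cells/mL final, two lines in 1:1 ratio | reagent = JC-1 transporter substrate | doses = one concentration, 6.6 µM final | incubation = 10 min at 25 °C | signal = flow cytometric JC-1 green MFI at 530 nm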
Arbovirus inh: antivirals against arbovirus infection; arbovirus infection cell-based antiviral screen; inhibition, % at 10 µM; actives 0.37% (n = 200,000); AID 1251; in the data active means inhibition above about 30%
RAM network inh: blocks the yeast RAM network | S. cerevisiae dse1pr::URA3 reporter, 5-FOA growth OD615, 2 d; analog-sensitive cbk1-as2 kinase mutant strain | inhibition, % at 50 µM | actives 1.8% (n = 190,000) | AID 868;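 active means inhibition above a set limit, 3 SD over mean compound inhibition, cut at about 8.4% in these data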;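 further: inhibition rescues growth on 5-FOA so higher OD means more RAM inhibition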
ABCB1 block: inhibitors of human ABCB1 transporter, ABCG2 counter-screen; CCRF-Adr cells, JC-1 efflux, flow cytometry; inhibition, % at 6.6 µM; actives 0.067% (n = 190,000); AID 1326; in the data active means inhibition above about 40%;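 further: higher value means more JC-1 retained so stronger ABCB1 efflux block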
Hits are given with their value. In the library only some 2.3% were active in any assay of this set; here they are far more common.

How did N#Cc1c(SCC(=O)O)nc(N2CCCCC2)c2c1CCCC2 do in these assays?
ABCG2 block: inactive; Arbovirus inh: inactive; RAM network inh: inactive; ABCB1 block: inactive

How did CCOC(=O)c1ccc(S(=O)(=O)N2CCN(C)CC2)cc1 do in these assays?
ABCG2 block: inactive; Arbovirus inh: inactive; RAM network inh: inactive; ABCB1 block: inactive

How did COc1ccc(C(=O)NCCN2C(=O)S/C(=C\c3cccnc3)C2=O)c(OC)c1OC do in these assays?
ABCG2 block: inactive; Arbovirus inh: inactive; RAM network inh: inactive; ABCB1 block: inactive

What do the screens show for `Cc1ccc(OC(C)C(=O)Nc2ccc(S(=O)(=O)Nc3cc(C)on3)cc2)cc1` (stereo not drawn)?
ABCG2 block: inactive; Arbovirus inh: inactive; RAM network inh: inactive; ABCB1 block: inactive

What do the screens show for `COc1cc(-n2c(N)c(C(=O)NCc3ccco3)c3nc4ccccc4nc32)cc(OC)c1OC`?
ABCG2 block: inactive; Arbovirus inh: inactive; RAM network inh: 11; ABCB1 block: inactive

Results for CC(=O)Nc1ccc(S(=O)(=O)NC(CC(=O)NCCCN2CCOCC2)C(C)C)cc1 (stereo not drawn) ?
ABCG2 block: inactive; Arbovirus inh: inactive; RAM network inh: inactive; ABCB1 block: inactive

Results for Cc1nn(C(C)c2nc(-c3ccccc3)no2)c(C)c1[N+](=O)[O-] (stereo not drawn) ?
ABCG2 block: inactive; Arbovirus inh: inactive; RAM network inh: inactive; ABCB1 block: inactive

Results for O=[N+]([O-])c1ccc(Nc2nc(N/N=C\c3ccc4c(c3)OCO4)nc(N3CCCCC3)n2)cc1 ?
ABCG2 block: inactive; Arbovirus inh: inactive; RAM network inh: 11; ABCB1 block: inactive

Results for COc1ccc(C2C(Oc3ccccc3C)C(=O)N2Cc2ccc(F)cc2)cc1OC (stereo not drawn) ?
ABCG2 block: inactive; Arbovirus inh: inactive; RAM network inh: 8.9; ABCB1 block: inactive

How did COCCNc1nc(CSc2ccccc2)nc2sc(C)c(C)c12 do in these assays?
ABCG2 block: inactive; Arbovirus inh: inactive; RAM network inh: inactive; ABCB1 block: inactive

What do the screens show for `COc1ccc(NC(=O)/C=C/c2cc(OC)c(OC)c(OC)c2)cn1`?
ABCG2 block: inactive; Arbovirus inh: inactive; RAM network inh: 9.0; ABCB1 block: inactive

What do the screens show for `CCCCn1c(SCC(=O)Nc2nc(C)cs2)nnc1-c1cccnc1`?
ABCG2 block: inactive; Arbovirus inh: inactive; RAM network inh: inactive; ABCB1 block: inactive

Results for CSCCC(NC(=O)c1ccccc1)C(=O)OCC(=O)c1ccc[nH]1 (stereo not drawn) ?
ABCG2 block: inactive; Arbovirus inh: inactive; RAM network inh: inactive; ABCB1 block: inactive

How did CN(c1cccc(NC(=O)CN(c2ccc(Cl)c(Cl)c2)S(=O)(=O)c2ccccc2)c1)S(C)(=O)=O do in these assays?
ABCG2 block: inactive; Arbovirus inh: inactive; RAM network inh: 9.7; ABCB1 block: inactive

What do the screens show for `O=C(CN1C(=O)c2ccccc2S1(=O)=O)Nc1ccc(S(=O)(=O)N2CCCCC2)cc1`?
ABCG2 block: inactive; Arbovirus inh: inactive; RAM network inh: inactive; ABCB1 block: inactive

Results for Cc1cc(C)nc(NC(=NCCc2c[nH]c3ccccc23)NC(=O)c2ccco2)n1 ?
ABCG2 block: inactive; Arbovirus inh: inactive; RAM network inh: 9.8; ABCB1 block: inactive

Results for COC(=O)C/C=C/[C@@H](C)[C@@H](/C=N/O[C@@H](C)c1cn([C@H](CO)Cc2ccccc2)nn1)NS(=O)(=O)c1ccc(C)cc1 ?
ABCG2 block: inactive; Arbovirus inh: inactive; RAM network inh: inactive; ABCB1 block: inactive

What do the screens show for `CCCc1cc(=O)[nH]c(SCC(=O)NC)n1`?
ABCG2 block: inactive; Arbovirus inh: 72; RAM network inh: inactive; ABCB1 block: inactive

How did Cc1nc(NC(=O)C23CC4CC(CC(C4)C2)C3)sc1Cc1ccc2c(c1)OCO2 do in these assays?
ABCG2 block: inactive; Arbovirus inh: inactive; RAM network inh: inactive; ABCB1 block: inactive

What do the screens show for `COc1ccc(Cc2nc(C(=O)Nc3ccccc3)cs2)cc1`?
ABCG2 block: inactive; Arbovirus inh: inactive; RAM network inh: inactive; ABCB1 block: inactive

What do the screens show for `CCC1(C)Cc2nc3[nH]c(=S)n(-c4ccccc4)c(=O)c3cc2CO1` (stereo not drawn)?
ABCG2 block: inactive; Arbovirus inh: inactive; RAM network inh: 8.5; ABCB1 block: inactive

Results for CC(C)Cn1c(SCC(=O)Nc2cccc(S(N)(=O)=O)c2)nc2ccccc2c1=O ?
ABCG2 block: inactive; Arbovirus inh: inactive; RAM network inh: inactive; ABCB1 block: inactive

How did CCOC(=O)c1c(C)[nH]c(C)c1C(=O)CSc1nnc(N)s1 do in these assays?
ABCG2 block: inactive; Arbovirus inh: inactive; RAM network inh: inactive; ABCB1 block: inactive

Bioassay records as filed in PubChem BioAssay.
